Measured values from ChEMBL document CHEMBL3994609, “Model-Based Discovery of Synthetic Agonists for the Zn2+-Sensing G-Protein-Coupled Receptor 39 (GPR39) Reveals Novel Biological Functions” (J Med Chem, 2017).
Active and inactive are the calls of the source. The rule behind the calls is not given here.

What was measured:
[1] = target: T1, G-protein coupled receptor 39 (Homo sapiens, UniProt O43194); experiment: (§1) Agonist activity at human GPR39 expressed in HEK293 cells co-expressing Galphaq assessed as myo-[2-3H]inositol phosphate accumulation measured after 75 mins by scintillation proximity assay; type: functional, cell-based
T1 sequence (O43194 whole entry): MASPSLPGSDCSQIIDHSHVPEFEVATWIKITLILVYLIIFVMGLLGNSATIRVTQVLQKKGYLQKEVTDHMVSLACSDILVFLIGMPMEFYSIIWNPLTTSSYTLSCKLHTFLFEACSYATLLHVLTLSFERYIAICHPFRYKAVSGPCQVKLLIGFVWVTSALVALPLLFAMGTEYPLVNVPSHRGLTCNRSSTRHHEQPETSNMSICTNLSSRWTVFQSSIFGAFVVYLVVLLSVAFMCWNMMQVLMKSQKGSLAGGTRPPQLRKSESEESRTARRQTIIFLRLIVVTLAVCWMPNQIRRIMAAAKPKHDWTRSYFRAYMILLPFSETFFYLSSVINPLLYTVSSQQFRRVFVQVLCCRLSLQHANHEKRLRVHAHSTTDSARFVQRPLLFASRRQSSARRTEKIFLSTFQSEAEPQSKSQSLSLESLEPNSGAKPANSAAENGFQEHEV

[2] = target: T1, G-protein coupled receptor 39; experiment: Agonist activity at human GPR39 expressed in HEK293 cells co-expressing Galphaq assessed as myo-[2-3H]inositol phosphate accumulation in presence of 10 uM Zn2+ measured after 75 mins by scintillation proximity assay; type: functional, cell-based
[3] = target: T2, G-protein coupled receptor 39 (Homo sapiens) (UniProt O43194); experiment: as §1; type: functional, cell-based
T2 sequence (whole entry): T1 sequence (O43194 whole entry)

[4] = target: T2, G-protein coupled receptor 39 (Homo sapiens); experiment: Agonist activity at human GPR39 expressed in HEK293 cells co-expressing Galphaq assessed as myo-[2-3H]inositol phosphate accumulation in presence of 100 nM Zn2+ measured after 75 mins by scintillation proximity assay; type: functional, cell-based
[5] = target: T2, G-protein coupled receptor 39 (Homo sapiens); experiment: Agonist activity at human GPR39 expressed in HEK293 cells co-expressing Galphaq assessed as myo-[2-3H]inositol phosphate accumulation in presence of 10 uM Zn2+ measured after 75 mins by scintillation proximity assay relative to zinc; type: functional, cell-based
[6] = target: T3, G-protein coupled receptor 39 (Mus musculus, UniProt Q5U431); experiment: Agonist activity at mouse GPR39 expressed in HEK293 cells co-expressing Galphaq assessed as myo-[2-3H]inositol phosphate accumulation measured after 75 mins by scintillation proximity assay; type: functional, cell-based
T3 sequence (Q5U431 whole entry): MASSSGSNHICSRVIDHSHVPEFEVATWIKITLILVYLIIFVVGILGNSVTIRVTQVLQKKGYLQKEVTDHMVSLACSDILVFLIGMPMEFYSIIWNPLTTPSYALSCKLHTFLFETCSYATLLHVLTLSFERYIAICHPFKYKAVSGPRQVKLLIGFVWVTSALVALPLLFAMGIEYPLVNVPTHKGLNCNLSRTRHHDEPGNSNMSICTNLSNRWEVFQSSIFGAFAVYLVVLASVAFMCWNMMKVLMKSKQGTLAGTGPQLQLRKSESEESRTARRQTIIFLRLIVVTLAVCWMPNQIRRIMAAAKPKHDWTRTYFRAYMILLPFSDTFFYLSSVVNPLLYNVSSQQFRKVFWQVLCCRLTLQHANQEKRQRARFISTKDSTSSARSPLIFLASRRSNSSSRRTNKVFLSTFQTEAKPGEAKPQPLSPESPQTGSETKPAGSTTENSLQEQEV

[7] = Intrinsic clearance in human liver microsomes assessed per mg protein at 3 uM measured after 45 mins by LC-MS/MS analysis; type: ADME, microsome; details: read-out: CLH
[8] = Half life in human liver microsomes at 3 uM measured by LC-MS/MS analysis; type: ADME, microsome
Pancreatic islet = experiment: Induction of glucose-stimulated insulin release in mouse pancreatic islets at 1 uM pretreated for 24 hrs followed by glucose addition measured after 30 mins; type: functional, cell-based
How it was run: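 Islets isolated from GPR39-deficient mice and wild-type littermates on five independent days, 2 to 3 mice per day; insulin secretion measured with vehicle or 1 μM compound.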

## Cc1nn(-c2ncnc3nc[nH]c23)c2c1C(C(=O)NCc1ccccc1)CC(=O)N2 (stereo not given)
[1]
  EC50: 2930 nM
[2]
  EC50: 5 nM

## Cc1nn(-c2ncnc3nc[nH]c23)c2c1C(OC1CCCC1)CC(=O)N2 (stereo not given)
[1]
  EC50: 62 nM
[2]
  EC50: 2 nM

## Cc1nn(-c2ncnc3nc[nH]c23)c2c1C(OCCn1cccn1)CC(=O)N2 (stereo not given)
[1]
  EC50: 2260 nM
[2]
  EC50: 16 nM

## Cc1nn(-c2ncnc3nc[nH]c23)c2c1C(OCCn1nccc1C)CC(=O)N2 (stereo not given)
[1]
  EC50: 1620 nM
[2]
  EC50: 10 nM

## Cc1cc(C)nc(-n2nc(C)c3c2NC(=O)CC3c2ccc(F)cc2F)n1 (stereo not given)
[1]
  EC50: > 10000 nM

## COc1ccc(CCOC2CC(=O)Nc3c2c(C)nn3-c2ncnc3nc[nH]c23)cc1 (stereo not given)
[1]
  EC50: 70 nM
[2]
  EC50: 2 nM

## CC(C)(C)c1cc(C(=O)N/N=C/c2ccc(O)cc2O)[nH]n1
[3]
  Activity: inactive
[4]
  Activity: inactive
[2]
  EC50: 240 nM
[5]
  fold change (FC): 2

## Cc1nn(-c2ncnc3nc[nH]c23)c2c1C(C(=O)N(C)c1ccccc1)CC(=O)N2 (stereo not given)
[1]
  EC50: 5220 nM
[2]
  EC50: 32 nM

## Cc1nn(-c2ncnc3nc[nH]c23)c2c1C(OCc1ccccc1F)CC(=O)N2 (stereo not given)
[1]
  EC50: 78 nM
[2]
  EC50: 4 nM

## Cc1nn(-c2ncnc3nc[nH]c23)c2c1C(OCCc1ccccc1)CC(=O)N2 (stereo not given)
[1]
  EC50: 40 nM
[2]
  EC50: 3 nM

## OCC(O)/C=N/Nc1nc(Nc2ccccc2)nc(Nc2ccccc2)n1 (stereo not given)
[3]
  Activity: inactive
[4]
  Activity: inactive
[2]
  EC50: 750 nM
[5]
  fold change (FC): 2

## Cc1cc(C)n(CCOC2CC(=O)Nc3c2c(C)nn3-c2ncnc3nc[nH]c23)n1 (stereo not given)
[1]
  EC50: 2000 nM
[2]
  EC50: 16 nM

## Cc1nn(-c2ncnc3nc[nH]c23)c2c1C(OCc1ccc(F)cc1)CC(=O)N2 (stereo not given)
[1]
  EC50: 126 nM
[2]
  EC50: 1 nM

## Cc1nn(-c2ncnc3nc[nH]c23)c2c1C(OCc1ccc(C#N)cc1)CC(=O)N2 (stereo not given)
[1]
  EC50: 60 nM
[2]
  EC50: 4 nM

## CCC(C(=O)NC1CC(=O)Nc2c1c(C)nn2-c1ncnc2nc[nH]c12)c1ccccc1 (stereo not given)
[1]
  EC50: 79 nM
[2]
  EC50: 5 nM

## Cc1nn(-c2ncnc3nc[nH]c23)c2c1C(C(=O)NCc1ccc(F)cc1)CC(=O)N2 (stereo not given)
[1]
  EC50: 1220 nM
[2]
  EC50: 4 nM

## Cc1nn(-c2ncnc3nc[nH]c23)c2c1C(OCC(C)C)CC(=O)N2 (stereo not given)
[1]
  EC50: 111 nM
[2]
  EC50: 4 nM

## Cc1nn(-c2ncnc3nc[nH]c23)c2c1C(c1ccc(OC(C)C)cc1)CC(=O)N2 (stereo not given)
[1]
  EC50: 2700 nM
[2]
  EC50: 18 nM
[6]
  EC50: 380 nM
[7]
  microsomal CLint at 3 µM: 58.3 µL/min/mg
[8]
  half-life at 3 µM: 24 min
Pancreatic islet
  Activity: inactive

## Cc1nn(-c2ncnc3nc[nH]c23)c2c1C(C(=O)N(C)c1nccs1)CC(=O)N2 (stereo not given)
[1]
  EC50: 3300 nM
[2]
  EC50: 18 nM

## Cc1nn(-c2ncnc3nc[nH]c23)c2c1C(C(=O)Nc1ccccc1)CC(=O)N2 (stereo not given)
[2]
  EC50: 10 nM

## Cc1nn(-c2ncnc3nc[nH]c23)c2c1C(NC(=O)Cc1cccs1)CC(=O)N2 (stereo not given)
[1]
  EC50: 244 nM
[2]
  EC50: 3 nM

## Cc1nn(-c2ncnc3nc[nH]c23)c2c1C(NC(=O)c1ccccc1)CC(=O)N2 (stereo not given)
[1]
  EC50: 158 nM
[2]
  EC50: 3 nM

## Cc1nn(-c2ncnc3nc[nH]c23)c2c1C(c1ccc(F)cc1F)CC(=O)N2 (stereo not given)
[1]
  EC50: 460 nM

## Cc1nn(-c2ncnc3nc[nH]c23)c2c1C(OCc1ccccc1C#N)CC(=O)N2 (stereo not given)
[1]
  EC50: 127 nM
[2]
  EC50: 8 nM

## C=CCN1c2c(n(C)c(=O)n(C)c2=O)NC1N/N=C/c1ccc(O)cc1O (stereo not given)
[3]
  Activity: inactive
[4]
  Activity: inactive
[2]
  EC50: 340 nM
[5]
  fold change (FC): 2

## C/C(=N\NC(=O)c1cc2ccccc2cc1O)c1ccc(N)cc1
[3]
  Activity: inactive
[4]
  Activity: inactive
[2]
  EC50: 1100 nM
[5]
  fold change (FC): 2

## Cc1nn(-c2ncnc3nc[nH]c23)c2c1C(OC(=O)Cc1ccccc1)CC(=O)N2 (stereo not given)
[1]
  EC50: 381 nM
[2]
  EC50: 6 nM

## Cc1nn(-c2ncnc3nc[nH]c23)c2c1C(OCc1ccc(C(C)C)cc1)CC(=O)N2 (stereo not given)
[1]
  EC50: 1690 nM
[2]
  EC50: 5 nM

## Cc1nn(-c2ncnc3nc[nH]c23)c2c1C(NC(=O)Cc1ccccc1)CC(=O)N2 (stereo not given)
[1]
  EC50: 418 nM
[2]
  EC50: 3 nM

## Cc1nn(-c2ncnc3nc[nH]c23)c2c1C(C(=O)NCc1ccc3c(c1)OCO3)CC(=O)N2 (stereo not given)
[1]
  EC50: 791 nM
[2]
  EC50: 7 nM

## Cc1noc(C)c1COC1CC(=O)Nc2c1c(C)nn2-c1ncnc2nc[nH]c12 (stereo not given)
[2]
  EC50: 5 nM

## Cc1nn(-c2ncnc3nc[nH]c23)c2c1C(OC(=O)c1ccc(F)cc1)CC(=O)N2 (stereo not given)
[1]
  EC50: 245 nM
[2]
  EC50: 4 nM

## CCCCCCCCOC1CC(=O)Nc2c1c(C)nn2-c1ncnc2nc[nH]c12 (stereo not given)
[1]
  EC50: 388 nM
[2]
  EC50: 8 nM

## Cc1nn(-c2ncnc3nc[nH]c23)c2c1C(OCc1ccccc1Cl)CC(=O)N2 (stereo not given)
[1]
  EC50: 47 nM
[2]
  EC50: 2 nM

## Cc1nn(-c2ncnc3nc[nH]c23)c2c1C(OCC(=O)c1ccc(F)cc1)CC(=O)N2 (stereo not given)
[1]
  EC50: 973 nM
[2]
  EC50: 3 nM

## Cc1nn(-c2ncnc3nc[nH]c23)c2c1C(OCc1ccc(Cl)cc1Cl)CC(=O)N2 (stereo not given)
[1]
  EC50: 243 nM
[2]
  EC50: 4 nM
